What is called IC50 is the midpoint of a concentration-inhibition curve.

For the first test, the target named is T1, Prostaglandin G/H synthase 2 (Homo sapiens, UniProt P35354).
T1 sequence (P35354 whole entry): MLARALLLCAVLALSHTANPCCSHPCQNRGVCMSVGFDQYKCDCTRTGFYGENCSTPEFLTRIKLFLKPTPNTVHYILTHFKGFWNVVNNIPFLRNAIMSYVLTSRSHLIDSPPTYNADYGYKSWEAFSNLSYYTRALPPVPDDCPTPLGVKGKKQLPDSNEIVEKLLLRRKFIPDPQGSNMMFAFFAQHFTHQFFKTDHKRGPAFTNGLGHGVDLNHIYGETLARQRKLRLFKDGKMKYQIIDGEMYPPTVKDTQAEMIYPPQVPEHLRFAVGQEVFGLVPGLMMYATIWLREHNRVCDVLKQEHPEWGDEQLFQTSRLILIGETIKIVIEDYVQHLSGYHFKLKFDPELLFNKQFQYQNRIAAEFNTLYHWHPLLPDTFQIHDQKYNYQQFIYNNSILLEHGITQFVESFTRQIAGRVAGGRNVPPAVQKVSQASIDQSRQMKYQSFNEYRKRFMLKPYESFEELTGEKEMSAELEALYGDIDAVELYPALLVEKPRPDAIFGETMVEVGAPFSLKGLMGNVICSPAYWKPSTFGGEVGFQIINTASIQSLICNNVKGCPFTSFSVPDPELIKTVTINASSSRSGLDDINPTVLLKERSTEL
The experiment in a line: Inhibition of human COX2 expressed in insect cells using arachidonic acid as substrate pretreated for 3 mins followed by substrate addition measured immediately. The test is classed as cell-based.
Settings: not given; call rule not given here
In the case of `CC(=O)OC1C2OC(CC(C)=CC2=O)C1(O)C=C(C)C` (centres undefined), the IC50 result is “Not Active”.

With `CC(=O)Oc1ccccc1C(=O)O` [ASPIRIN], the IC50 result was “Not Active”.

Staying with this test, now noted: read-out: IC50.
For the compound `CCC(C)C(C(=O)O)N(C(=O)C(N)CC(C)C)C(C(=O)O)C(C)CC` (centres undefined), the IC50 stood at 34.6 µM.

As to `COc1ccc2ccc(=O)oc2c1C/C=C(\C)COC(=O)CC(C)C`, the IC50 came out at 56.4 µM.

As to `COc1ccc2ccc(=O)oc2c1C/C=C(\C)COC(=O)C=C(C)C`, the IC50 turned out to be 45.3 µM.

For `COc1ccc2cc([C@H](C)C(=O)O)ccc2c1` [NAPROXEN], the concentration for half-maximal inhibition (IC50) was determined as 52.2 µM.

In the case of `COc1ccc2ccc(=O)oc2c1CC=C(C)C` [OSTHOLE], the IC50 is 81.1 µM.

Tested on in another test: not listed separately
Description: Antioxidant activity assessed as redox reaction between compound and MTT in DMSO measured after 6 hrs. The test is classed as functional.
Settings: not given
Put shortly:
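Reduction of MTT to formazan was read on a microplate reader. Results are reported as 50% inhibitory concentrations, mean ± SEM (n = 2).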
For the compound `CC(=O)OC1C2OC(CC(C)=CC2=O)C1(O)C=C(C)C` (centres undefined), the half-inhibitory concentration (IC50) came to 67.1 µM.

In the case of `CCC(C)C(C(=O)O)N(C(=O)C(N)CC(C)C)C(C(=O)O)C(C)CC` (centres undefined), the IC50 was found to be 48.6 µM.

Turning to `COc1ccc2ccc(=O)oc2c1C/C=C(\C)COC(=O)CC(C)C`, the IC50 was 128 µM.

In the case of `COc1ccc2ccc(=O)oc2c1C/C=C(\C)COC(=O)C=C(C)C`, the concentration for half-maximal inhibition (IC50) is 122 µM.

On to `O=C1O[C@H]([C@@H](O)CO)C(O)=C1O` [ASCORBIC ACID], for which the half-maximal inhibitory concentration (IC50) was determined as 142 µM.

In the case of `CC(C)(C)c1cc(O)ccc1O` [E319], the concentration for half-maximal inhibition (IC50) stood at 150 µM.

Tested on in another test: not listed separately
Description: Antioxidant activity assessed as inhibition of ferrous chloride-induced lipid peroxidation in […] labelled SLPC large unilamellar vesicle measured over 21 mins by fluorescence assay. Type of test: functional.
Settings: not given
An outline of the steps: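 Vesicle model: large unilamellar vesicles carrying the fluorescent probe 3-[p-(6-phenyl)-1,3,5-hexatrienyl]phenylpropionic acid. Lipid peroxidation was followed by the emitted fluorescence on a fluorometer. Values are 50% inhibitory concentrations, expressed as mean ± SEM (n = 2).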
On to `O=C(O)C(O)Cc1ccccc1` (centres undefined), for which the half-inhibitory concentration (IC50) was 161 µM.

Regarding `CC(=O)OC1C2OC(CC(C)=CC2=O)C1(O)C=C(C)C` (centres undefined), the IC50 came to 114 µM.

For the compound `CCC(C)C(C(=O)O)N(C(=O)C(N)CC(C)C)C(C(=O)O)C(C)CC` (centres undefined), the half-inhibitory concentration (IC50) was 43 µM.

`COc1ccc2ccc(=O)oc2c1C/C=C(\C)COC(=O)CC(C)C`: the IC50 came out at 86.1 µM.

`COc1ccc2ccc(=O)oc2c1C/C=C(\C)COC(=O)C=C(C)C`: the half-inhibitory concentration (IC50) stood at 62.6 µM.

With `Cc1cc(C(C)(C)C)c(O)c(C(C)(C)C)c1` [BUTYLATED HYDROXYTOLUENE], the IC50 is 6.9 µM.

`CC(C)(C)c1cc(O)ccc1O` [E319]: the concentration for half-maximal inhibition (IC50) amounted to 10 µM.

Take `CC(C)=CCOc1c2ccoc2cc2oc(=O)ccc12` [ISOIMPERATORIN]: the IC50 is 63.7 µM.

Consider `O=C(O)CC(O)C(=O)O` (centres undefined) [MALIC ACID], for which the half-maximal inhibitory concentration (IC50) worked out at 97.7 µM.

On to `COc1ccc2ccc(=O)oc2c1CC=C(C)C` [OSTHOLE], for which the IC50 turned out to be 120 µM.

As to `CC1(C)O[C@H]1COc1c2ccoc2cc2oc(=O)ccc12` [OXYPEUCEDANIN], the half-maximal inhibitory concentration (IC50) worked out at 74.8 µM.

The target of a further test is T2, Prostaglandin G/H synthase 1 (Ovis aries, UniProt P05979).
T2 sequence (P05979 whole entry): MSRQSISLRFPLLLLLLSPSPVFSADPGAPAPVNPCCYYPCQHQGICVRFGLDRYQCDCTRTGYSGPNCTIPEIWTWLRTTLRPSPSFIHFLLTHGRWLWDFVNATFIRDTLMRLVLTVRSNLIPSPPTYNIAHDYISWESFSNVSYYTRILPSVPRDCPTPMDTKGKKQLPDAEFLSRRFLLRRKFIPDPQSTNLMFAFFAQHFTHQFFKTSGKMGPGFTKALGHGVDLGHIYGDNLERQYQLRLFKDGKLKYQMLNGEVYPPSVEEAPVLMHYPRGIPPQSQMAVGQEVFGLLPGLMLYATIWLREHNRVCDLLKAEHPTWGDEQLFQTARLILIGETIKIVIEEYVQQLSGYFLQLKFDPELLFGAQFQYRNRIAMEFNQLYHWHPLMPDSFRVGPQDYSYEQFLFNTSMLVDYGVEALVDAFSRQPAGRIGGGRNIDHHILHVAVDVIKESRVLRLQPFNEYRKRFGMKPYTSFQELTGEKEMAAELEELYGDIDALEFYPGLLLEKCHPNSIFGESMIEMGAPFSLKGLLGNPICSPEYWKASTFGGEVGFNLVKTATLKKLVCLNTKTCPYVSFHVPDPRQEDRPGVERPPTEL
Description: Inhibition of ovine COX1 using arachidonic acid as substrate pretreated for 3 mins followed by substrate addition measured immediately.
Settings: not given
Put shortly:
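COX-1 enzyme was prepared in-house from ram seminal vesicles. Activity was monitored in a micro oxygen chamber using an oxygen electrode attached to a biological oxygen monitor.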
As to `CC(=O)OC1C2OC(CC(C)=CC2=O)C1(O)C=C(C)C` (centres undefined), the half-maximal inhibitory concentration (IC50) result is on record as “Not Active”.

With `CCC(C)C(C(=O)O)N(C(=O)C(N)CC(C)C)C(C(=O)O)C(C)CC` (centres undefined), the IC50 entry was “Not Active”.

The same test, now with this note: read-out: IC50.
As to `COc1ccc2ccc(=O)oc2c1C/C=C(\C)COC(=O)CC(C)C`, the half-maximal inhibitory concentration (IC50) is 47.7 µM.

Turning to `COc1ccc2ccc(=O)oc2c1C/C=C(\C)COC(=O)C=C(C)C`, the IC50 is 36.8 µM.

As for `COc1ccc2ccc(=O)oc2c1CC=C(C)C` [OSTHOLE], the IC50 came out at 52.5 µM.

Source of the values: ChEMBL document CHEMBL4130432, “Lipid Peroxidation and Cyclooxygenase Enzyme Inhibitory Compounds from Prangos haussknechtii” (J Nat Prod, 2017).
